tested on: Aspergillus fumigatus; experiment: Antimicrobial activity against Aspergillus fumigatus RCMB 002008 at 1 mg/ml by agar diffusion technique; format: functional; settings: read-out: DIZ
Method in brief: (§1)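 Agar well diffusion. Test compounds and reference standard drugs were diluted to 5.0, 2.5 and 1.0 mg/mL and applied to 0.6 cm wells. Inhibition zone beyond the control was scored as 0 (no inhibition), + (0.1–0.5 cm), ++ (0.6–1.0 cm) or +++ (1.0–1.5 cm).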

Structure (SMILES) | zone of inhibition at 1000 µg/mL
Nn1c(-c2cccnc2)n[nH]c1=S | 0 mm
Nn1c(SCCCSc2nnc(-c3cccnc3)n2N)nnc1-c1cccnc1 | 0 mm
S=c1[nH]nc(-c2cccnc2)n1/N=C\c1ccccc1OCCCOc1ccccc1/C=N\n1c(-c2cccnc2)n[nH]c1=S | 0 mm

tested on: Aspergillus fumigatus; experiment: Antimicrobial activity against Aspergillus fumigatus RCMB 002008 at 2.5 mg/ml by agar diffusion technique; format: functional; settings: read-out: DIZ; method in brief: as §1

Structure (SMILES) | zone of inhibition at 2500 µg/mL
Nn1c(-c2cccnc2)n[nH]c1=S | 0 mm
Nn1c(SCCCSc2nnc(-c3cccnc3)n2N)nnc1-c1cccnc1 | 1 mm
S=c1[nH]nc(-c2cccnc2)n1/N=C\c1ccccc1OCCCOc1ccccc1/C=N\n1c(-c2cccnc2)n[nH]c1=S | 0 mm

tested on: Aspergillus fumigatus; experiment: Antimicrobial activity against Aspergillus fumigatus RCMB 002008 at 5 mg/ml by agar diffusion technique; format: functional; settings: read-out: DIZ; method in brief: as §1

Structure (SMILES) | zone of inhibition at 5000 µg/mL
Nn1c(-c2cccnc2)n[nH]c1=S | 0 mm
Nn1c(SCCCSc2nnc(-c3cccnc3)n2N)nnc1-c1cccnc1 | 1 mm
S=c1[nH]nc(-c2cccnc2)n1/N=C\c1ccccc1OCCCOc1ccccc1/C=N\n1c(-c2cccnc2)n[nH]c1=S | 0 mm

tested on: Penicillium italicum; experiment: Antimicrobial activity against Penicillium italicum RCMB 001018 at 1 mg/ml by agar diffusion technique; format: functional; settings: read-out: DIZ; method in brief: as §1

Structure (SMILES) | zone of inhibition at 1000 µg/mL
Nn1c(-c2cccnc2)n[nH]c1=S | 0 mm
Nn1c(SCCCSc2nnc(-c3cccnc3)n2N)nnc1-c1cccnc1 | 0 mm
S=c1[nH]nc(-c2cccnc2)n1/N=C\c1ccccc1OCCCOc1ccccc1/C=N\n1c(-c2cccnc2)n[nH]c1=S | 0 mm

tested on: Penicillium italicum; experiment: Antimicrobial activity against Penicillium italicum RCMB 001018 at 2.5 mg/ml by agar diffusion technique; format: functional; settings: read-out: DIZ; method in brief: as §1

Structure (SMILES) | zone of inhibition at 2500 µg/mL
Nn1c(-c2cccnc2)n[nH]c1=S | 0 mm
Nn1c(SCCCSc2nnc(-c3cccnc3)n2N)nnc1-c1cccnc1 | 0 mm
S=c1[nH]nc(-c2cccnc2)n1/N=C\c1ccccc1OCCCOc1ccccc1/C=N\n1c(-c2cccnc2)n[nH]c1=S | 0 mm

tested on: Penicillium italicum; experiment: Antimicrobial activity against Penicillium italicum RCMB 001018 at 5 mg/ml by agar diffusion technique; format: functional; settings: read-out: DIZ; method in brief: as §1

Structure (SMILES) | zone of inhibition at 5000 µg/mL
Nn1c(-c2cccnc2)n[nH]c1=S | 1 mm
Nn1c(SCCCSc2nnc(-c3cccnc3)n2N)nnc1-c1cccnc1 | 0 mm
S=c1[nH]nc(-c2cccnc2)n1/N=C\c1ccccc1OCCCOc1ccccc1/C=N\n1c(-c2cccnc2)n[nH]c1=S | 0 mm

tested on: Syncephalastrum racemosum; experiment: Antimicrobial activity against Syncephalastrum racemosum RCMB 016001 at 1 mg/ml by agar diffusion technique; format: functional; settings: read-out: DIZ; method in brief: as §1

Structure (SMILES) | zone of inhibition at 1000 µg/mL
Nn1c(-c2cccnc2)n[nH]c1=S | 0 mm
Nn1c(SCCCSc2nnc(-c3cccnc3)n2N)nnc1-c1cccnc1 | 0 mm
S=c1[nH]nc(-c2cccnc2)n1/N=C\c1ccccc1OCCCOc1ccccc1/C=N\n1c(-c2cccnc2)n[nH]c1=S | 0 mm

tested on: Syncephalastrum racemosum; experiment: Antimicrobial activity against Syncephalastrum racemosum RCMB 016001 at 2.5 mg/ml by agar diffusion technique; format: functional; settings: read-out: DIZ; method in brief: as §1

Structure (SMILES) | zone of inhibition at 2500 µg/mL
Nn1c(-c2cccnc2)n[nH]c1=S | 0 mm
Nn1c(SCCCSc2nnc(-c3cccnc3)n2N)nnc1-c1cccnc1 | 0 mm
S=c1[nH]nc(-c2cccnc2)n1/N=C\c1ccccc1OCCCOc1ccccc1/C=N\n1c(-c2cccnc2)n[nH]c1=S | 1 mm

tested on: Syncephalastrum racemosum; experiment: Antimicrobial activity against Syncephalastrum racemosum RCMB 016001 at 5 mg/ml by agar diffusion technique; format: functional; settings: read-out: DIZ; method in brief: as §1

Structure (SMILES) | zone of inhibition at 5000 µg/mL
Nn1c(-c2cccnc2)n[nH]c1=S | 0 mm
Nn1c(SCCCSc2nnc(-c3cccnc3)n2N)nnc1-c1cccnc1 | 1 mm
S=c1[nH]nc(-c2cccnc2)n1/N=C\c1ccccc1OCCCOc1ccccc1/C=N\n1c(-c2cccnc2)n[nH]c1=S | 1 mm

tested on: Candida albicans; experiment: Antimicrobial activity against Candida albicans RCMB 005003 at 1 mg/ml by agar diffusion technique; format: functional; settings: read-out: DIZ; method in brief: as §1

Structure (SMILES) | zone of inhibition at 1000 µg/mL
Nn1c(-c2cccnc2)n[nH]c1=S | 0 mm
Nn1c(SCCCSc2nnc(-c3cccnc3)n2N)nnc1-c1cccnc1 | 0 mm
S=c1[nH]nc(-c2cccnc2)n1/N=C\c1ccccc1OCCCOc1ccccc1/C=N\n1c(-c2cccnc2)n[nH]c1=S | 0 mm

tested on: Candida albicans; experiment: Antimicrobial activity against Candida albicans RCMB 005003 at 2.5 mg/ml by agar diffusion technique; format: functional; settings: read-out: DIZ; method in brief: as §1

Structure (SMILES) | zone of inhibition at 2500 µg/mL
Nn1c(-c2cccnc2)n[nH]c1=S | 0 mm
Nn1c(SCCCSc2nnc(-c3cccnc3)n2N)nnc1-c1cccnc1 | 0 mm
S=c1[nH]nc(-c2cccnc2)n1/N=C\c1ccccc1OCCCOc1ccccc1/C=N\n1c(-c2cccnc2)n[nH]c1=S | 0 mm

tested on: Candida albicans; experiment: Antimicrobial activity against Candida albicans RCMB 005003 at 5 mg/ml by agar diffusion technique; format: functional; settings: read-out: DIZ; method in brief: as §1

Structure (SMILES) | zone of inhibition at 5000 µg/mL
Nn1c(-c2cccnc2)n[nH]c1=S | 0 mm
Nn1c(SCCCSc2nnc(-c3cccnc3)n2N)nnc1-c1cccnc1 | 1 mm
S=c1[nH]nc(-c2cccnc2)n1/N=C\c1ccccc1OCCCOc1ccccc1/C=N\n1c(-c2cccnc2)n[nH]c1=S | 0 mm

tested on: Staphylococcus aureus; experiment: Antimicrobial activity against Staphylococcus aureus RCMB 106001 at 1 mg/ml by agar diffusion technique; format: functional; settings: read-out: DIZ; method in brief: as §1

Structure (SMILES) | zone of inhibition at 1000 µg/mL
Nn1c(-c2cccnc2)n[nH]c1=S | 0 mm
Nn1c(SCCCSc2nnc(-c3cccnc3)n2N)nnc1-c1cccnc1 | 0 mm
S=c1[nH]nc(-c2cccnc2)n1/N=C\c1ccccc1OCCCOc1ccccc1/C=N\n1c(-c2cccnc2)n[nH]c1=S | 0 mm

tested on: Staphylococcus aureus; experiment: Antimicrobial activity against Staphylococcus aureus RCMB 106001 at 2.5 mg/ml by agar diffusion technique; format: functional; settings: read-out: DIZ; method in brief: as §1

Structure (SMILES) | zone of inhibition at 2500 µg/mL
Nn1c(-c2cccnc2)n[nH]c1=S | 0 mm
Nn1c(SCCCSc2nnc(-c3cccnc3)n2N)nnc1-c1cccnc1 | 0 mm
S=c1[nH]nc(-c2cccnc2)n1/N=C\c1ccccc1OCCCOc1ccccc1/C=N\n1c(-c2cccnc2)n[nH]c1=S | 1 mm

tested on: Staphylococcus aureus; experiment: Antimicrobial activity against Staphylococcus aureus RCMB 106001 at 5 mg/ml by agar diffusion technique; format: functional; settings: read-out: DIZ; method in brief: as §1

Structure (SMILES) | zone of inhibition at 5000 µg/mL
Nn1c(-c2cccnc2)n[nH]c1=S | 0 mm
Nn1c(SCCCSc2nnc(-c3cccnc3)n2N)nnc1-c1cccnc1 | 0 mm
S=c1[nH]nc(-c2cccnc2)n1/N=C\c1ccccc1OCCCOc1ccccc1/C=N\n1c(-c2cccnc2)n[nH]c1=S | 1 mm

tested on: Pseudomonas aeruginosa; experiment: Antimicrobial activity against Pseudomonas aeruginosa RCMB 102002 at 1 mg/ml by agar diffusion technique; format: functional; settings: read-out: DIZ; method in brief: as §1

Structure (SMILES) | zone of inhibition at 1000 µg/mL
Nn1c(-c2cccnc2)n[nH]c1=S | 0 mm
Nn1c(SCCCSc2nnc(-c3cccnc3)n2N)nnc1-c1cccnc1 | 0 mm
S=c1[nH]nc(-c2cccnc2)n1/N=C\c1ccccc1OCCCOc1ccccc1/C=N\n1c(-c2cccnc2)n[nH]c1=S | 0 mm

tested on: Pseudomonas aeruginosa; experiment: Antimicrobial activity against Pseudomonas aeruginosa RCMB 102002 at 2.5 mg/ml by agar diffusion technique; format: functional; settings: read-out: DIZ; method in brief: as §1

Structure (SMILES) | zone of inhibition at 2500 µg/mL
Nn1c(-c2cccnc2)n[nH]c1=S | 0 mm
Nn1c(SCCCSc2nnc(-c3cccnc3)n2N)nnc1-c1cccnc1 | 0 mm
S=c1[nH]nc(-c2cccnc2)n1/N=C\c1ccccc1OCCCOc1ccccc1/C=N\n1c(-c2cccnc2)n[nH]c1=S | 0 mm

tested on: Pseudomonas aeruginosa; experiment: Antimicrobial activity against Pseudomonas aeruginosa RCMB 102002 at 5 mg/ml by agar diffusion technique; format: functional; settings: read-out: DIZ; method in brief: as §1

Structure (SMILES) | zone of inhibition at 5000 µg/mL
Nn1c(-c2cccnc2)n[nH]c1=S | 0 mm
Nn1c(SCCCSc2nnc(-c3cccnc3)n2N)nnc1-c1cccnc1 | 0 mm
S=c1[nH]nc(-c2cccnc2)n1/N=C\c1ccccc1OCCCOc1ccccc1/C=N\n1c(-c2cccnc2)n[nH]c1=S | 0 mm

tested on: Bacillus subtilis; experiment: Antimicrobial activity against Bacillus subtilis RCMB 101001 at 1 mg/ml by agar diffusion technique; format: functional; settings: read-out: DIZ; method in brief: as §1

Structure (SMILES) | zone of inhibition at 1000 µg/mL
Nn1c(-c2cccnc2)n[nH]c1=S | 0 mm
Nn1c(SCCCSc2nnc(-c3cccnc3)n2N)nnc1-c1cccnc1 | 0 mm
S=c1[nH]nc(-c2cccnc2)n1/N=C\c1ccccc1OCCCOc1ccccc1/C=N\n1c(-c2cccnc2)n[nH]c1=S | 1 mm

tested on: Bacillus subtilis; experiment: Antimicrobial activity against Bacillus subtilis RCMB 101001 at 2.5 mg/ml by agar diffusion technique; format: functional; settings: read-out: DIZ; method in brief: as §1

Structure (SMILES) | zone of inhibition at 2500 µg/mL
Nn1c(-c2cccnc2)n[nH]c1=S | 0 mm
Nn1c(SCCCSc2nnc(-c3cccnc3)n2N)nnc1-c1cccnc1 | 0 mm
S=c1[nH]nc(-c2cccnc2)n1/N=C\c1ccccc1OCCCOc1ccccc1/C=N\n1c(-c2cccnc2)n[nH]c1=S | 1 mm

tested on: Bacillus subtilis; experiment: Antimicrobial activity against Bacillus subtilis RCMB 101001 at 5 mg/ml by agar diffusion technique; format: functional; settings: read-out: DIZ; method in brief: as §1

Structure (SMILES) | zone of inhibition at 5000 µg/mL
Nn1c(-c2cccnc2)n[nH]c1=S | 0 mm
Nn1c(SCCCSc2nnc(-c3cccnc3)n2N)nnc1-c1cccnc1 | 0 mm
S=c1[nH]nc(-c2cccnc2)n1/N=C\c1ccccc1OCCCOc1ccccc1/C=N\n1c(-c2cccnc2)n[nH]c1=S | 1 mm

tested on: Escherichia coli; experiment: Antimicrobial activity against Escherichia coli RCMB 103001 at 1 mg/ml by agar diffusion technique; format: functional; settings: read-out: DIZ; method in brief: as §1

Structure (SMILES) | zone of inhibition at 1000 µg/mL
Nn1c(-c2cccnc2)n[nH]c1=S | 0 mm
Nn1c(SCCCSc2nnc(-c3cccnc3)n2N)nnc1-c1cccnc1 | 0 mm
S=c1[nH]nc(-c2cccnc2)n1/N=C\c1ccccc1OCCCOc1ccccc1/C=N\n1c(-c2cccnc2)n[nH]c1=S | 0 mm

tested on: Escherichia coli; experiment: Antimicrobial activity against Escherichia coli RCMB 103001 at 2.5 mg/ml by agar diffusion technique; format: functional; settings: read-out: DIZ; method in brief: as §1

Structure (SMILES) | zone of inhibition at 2500 µg/mL
Nn1c(-c2cccnc2)n[nH]c1=S | 0 mm
Nn1c(SCCCSc2nnc(-c3cccnc3)n2N)nnc1-c1cccnc1 | 0 mm
S=c1[nH]nc(-c2cccnc2)n1/N=C\c1ccccc1OCCCOc1ccccc1/C=N\n1c(-c2cccnc2)n[nH]c1=S | 0 mm

tested on: Escherichia coli; experiment: Antimicrobial activity against Escherichia coli RCMB 103001 at 5 mg/ml by agar diffusion technique; format: functional; settings: read-out: DIZ; method in brief: as §1

Structure (SMILES) | zone of inhibition at 5000 µg/mL
Nn1c(-c2cccnc2)n[nH]c1=S | 1 mm
Nn1c(SCCCSc2nnc(-c3cccnc3)n2N)nnc1-c1cccnc1 | 0 mm
S=c1[nH]nc(-c2cccnc2)n1/N=C\c1ccccc1OCCCOc1ccccc1/C=N\n1c(-c2cccnc2)n[nH]c1=S | 0 mm

Reference: ChEMBL document CHEMBL1629465, “Efficient synthesis of novel 1,2,4-triazole fused acyclic and 21-28 membered macrocyclic and/or lariat macrocyclic oxaazathia crown compounds with potential antimicrobial activity” (2010)
